From ChEMBL document CHEMBL1145777 (J Med Chem, 2003)

Experiments:
[1] = molecular target: Mu-type opioid receptor (Cavia porcellus, UniProt P97266); assay: Binding affinity towards Opioid receptor mu 1 from guinea pig brain using [3H]DAMGO as radioligand
[2] = molecular target: Kappa-type opioid receptor (Cavia porcellus, UniProt P41144); assay: Binding affinity towards Opioid receptor kappa 1 from guinea pig brain using [3H]U-69593 as radioligand
In short: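 Uses 1 nM [3H]U69,593 with guinea pig brain membrane protein (500 µg), 12 concentrations, 50 mM Tris-HCl pH 7.5, 60 min at 25 °C. Nonspecific binding with 10 µM naloxone. Filters pre-soaked in 0.1% polyethylenimine; bound label counted.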

[3] = Binding affinity towards Opioid receptor delta 1 from guinea pig brain using [3H]naltrindole as radioligand
[4] = molecular target: Kappa-type opioid receptor (Cavia porcellus) (UniProt P41144); assay: Ratio of binding affinity of Opioid receptor kappa 1 to Opioid receptor mu 1 to Opioid receptor delta 1; kappa:mu:delta = 9:5:1
Sequence of Kappa-type opioid receptor (Cavia porcellus) (P41144 whole entry): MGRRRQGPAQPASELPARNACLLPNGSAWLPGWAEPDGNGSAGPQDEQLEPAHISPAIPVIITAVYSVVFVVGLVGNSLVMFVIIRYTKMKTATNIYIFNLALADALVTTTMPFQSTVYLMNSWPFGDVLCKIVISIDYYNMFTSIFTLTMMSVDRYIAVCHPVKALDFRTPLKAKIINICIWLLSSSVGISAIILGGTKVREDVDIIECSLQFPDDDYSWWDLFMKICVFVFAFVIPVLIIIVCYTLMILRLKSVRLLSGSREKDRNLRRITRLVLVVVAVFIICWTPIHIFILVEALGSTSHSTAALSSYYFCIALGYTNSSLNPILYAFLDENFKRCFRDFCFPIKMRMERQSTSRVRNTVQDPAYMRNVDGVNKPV

[5] = molecular target: T1, Mu-type opioid receptor (Homo sapiens, UniProt P35372); assay: Incorporation of [35S]- GTPgammaS into CHO membranes expressing human Opioid receptor mu 1
T1 sequence (P35372 whole entry): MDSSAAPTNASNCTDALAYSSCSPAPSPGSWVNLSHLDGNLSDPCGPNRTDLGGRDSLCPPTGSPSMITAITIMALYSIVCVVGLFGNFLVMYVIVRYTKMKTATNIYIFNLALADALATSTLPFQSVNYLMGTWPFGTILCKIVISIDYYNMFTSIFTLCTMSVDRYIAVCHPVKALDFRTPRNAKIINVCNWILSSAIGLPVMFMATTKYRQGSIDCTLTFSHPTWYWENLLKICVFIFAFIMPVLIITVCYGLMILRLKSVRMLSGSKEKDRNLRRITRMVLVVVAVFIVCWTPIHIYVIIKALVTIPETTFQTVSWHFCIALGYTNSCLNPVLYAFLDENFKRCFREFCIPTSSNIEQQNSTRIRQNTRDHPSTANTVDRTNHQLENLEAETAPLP

[6] = molecular target: T2, Kappa-type opioid receptor (Homo sapiens, UniProt P41145); assay: (§1) Incorporation of [35S]GTP-gamma-S, into CHO membranes expressing human Opioid receptor kappa 1; format: functional
T2 sequence (P41145 whole entry): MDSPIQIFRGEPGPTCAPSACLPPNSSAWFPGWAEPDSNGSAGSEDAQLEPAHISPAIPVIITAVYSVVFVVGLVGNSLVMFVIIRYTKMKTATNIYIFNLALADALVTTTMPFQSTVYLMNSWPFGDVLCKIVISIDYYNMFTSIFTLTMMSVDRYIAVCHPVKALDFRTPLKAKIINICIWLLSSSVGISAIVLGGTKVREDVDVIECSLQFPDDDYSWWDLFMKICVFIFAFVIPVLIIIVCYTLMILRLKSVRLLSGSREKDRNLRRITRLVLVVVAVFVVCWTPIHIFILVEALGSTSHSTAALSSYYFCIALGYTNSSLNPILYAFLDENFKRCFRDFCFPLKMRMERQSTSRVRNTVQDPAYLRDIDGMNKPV

[7] = molecular target: T1, Mu-type opioid receptor; assay: Incorporation of [35S]GTP-gamma-S, into CHO membranes expressing human Opioid receptor mu 1; format: functional
[8] = molecular target: T2, Kappa-type opioid receptor; assay: as §1; format: functional; remark: listed apart in the source
[9] = molecular target: Kappa-type opioid receptor (Cavia porcellus) (UniProt P41144); assay: Ratio of binding affinity of Opioid receptor kappa 1 to Opioid receptor mu 1 to Opioid receptor delta 1; kappa:mu:delta = 11:7:1
[10] = molecular target: Kappa-type opioid receptor (Cavia porcellus) (UniProt P41144); assay: Ratio of binding affinity of Opioid receptor kappa 1 to Opioid receptor mu 1 to Opioid receptor delta 1; kappa:mu:delta = 28:12:1
[11] = molecular target: Kappa-type opioid receptor (Cavia porcellus) (UniProt P41144); assay: Ratio of binding affinity of Opioid receptor kappa 1 to Opioid receptor mu 1 to Opioid receptor delta 1; kappa:mu:delta = 47:26:1
[12] = molecular target: Kappa-type opioid receptor (Cavia porcellus) (UniProt P41144); assay: Ratio of binding affinity of Opioid receptor kappa 1 to Opioid receptor mu 1 to Opioid receptor delta 1; kappa:mu:delta = 1:1:1
[13] = molecular target: Kappa-type opioid receptor (Cavia porcellus) (UniProt P41144); assay: Ratio of binding affinity of Opioid receptor kappa 1 to Opioid receptor mu 1 to Opioid receptor delta 1; kappa:mu:delta = 5:4:1
[14] = molecular target: Kappa-type opioid receptor (Cavia porcellus) (UniProt P41144); assay: Ratio of binding affinity of Opioid receptor kappa 1 to Opioid receptor mu 1 to Opioid receptor delta 1; kappa:mu:delta = 29:18:1
[15] = molecular target: Kappa-type opioid receptor (Cavia porcellus) (UniProt P41144); assay: Ratio of binding affinity of Opioid receptor kappa 1 to Opioid receptor mu 1 to Opioid receptor delta 1; kappa:mu:delta = 16:14:1
[16] = molecular target: Kappa-type opioid receptor (Cavia porcellus) (UniProt P41144); assay: Ratio of binding affinity of Opioid receptor kappa 1 to Opioid receptor mu 1 to Opioid receptor delta 1; kappa:mu:delta = 150:7:1

Sequence of Mu-type opioid receptor (Cavia porcellus, UniProt P97266) (P97266 whole entry): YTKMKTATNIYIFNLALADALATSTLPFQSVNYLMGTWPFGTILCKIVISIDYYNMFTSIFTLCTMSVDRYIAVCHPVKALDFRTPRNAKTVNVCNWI
Sequence of Kappa-type opioid receptor (Cavia porcellus, UniProt P41144) (P41144 whole entry): as the sequence (P41144 whole entry) above

C[C@H]1C2Cc3ccc(Nc4ccncc4)cc3[C@@]1(C)CCN2CC1CC1
Ki [1]: 18 nM
Ki [2]: 2.9 nM

CC[C@@]12CCN(CC3CC3)C(C(=O)c3ccc(O)cc31)[C@@H]2C (single isomer, unassigned; (+)) [ETHYLKETOCYCLAZOCINE]
Ki [1]: 320 nM

C[C@@H]1[C@@H]2Cc3ccc(N)cc3[C@]1(C)CCN2CC1CC1
Ki [1]: 780 nM
Ki [2]: 506 nM

C[C@H]1[C@H]2Cc3ccc(Nc4ccccc4)cc3[C@@]1(C)CCN2CC1CC1 (stereo in doubt; (+)12)
Ki [3]: 270 nM

CC[C@@]12CCN(CC3CC3)C(C(=O)c3ccc(N)cc31)[C@@H]2C (single isomer, unassigned; (+)) [listing 1 of 2 here]
Ratio [4]: 9

C[C@H]1[C@H]2Cc3ccc(Nc4ccccc4)cc3[C@@]1(C)CCN2CC1CC1 [listing 1 of 2 here]
EC50 [5]: 15 nM
EC50 [6]: 3.8 nM

CC[C@@]12CCN(CC3CC3)C(C(=O)c3ccc(O)cc31)[C@@H]2C (single isomer, unassigned; (-))
Emax [7]: 70%
Emax [8]: 170%

C[C@H]1C2Cc3ccc(Nc4cccnc4)cc3[C@@]1(C)CCN2CC1CC1
Emax [8]: 90%
Ki [1]: 0.64 nM
EC50 [6]: 10 nM
Ki [2]: 0.5 nM

Cc1ccc(Nc2ccc3c(c2)[C@@]2(C)CCN(CC4CC4)C(C3)[C@@H]2C)cc1
Ki [1]: 0.91 nM
Ratio [9]: 11
Ki [2]: 0.57 nM

COc1cccc(Nc2ccc3c(c2)[C@@]2(C)CCN(CC4CC4)C(C3)[C@@H]2C)c1
Ki [1]: 1.8 nM
Ki [2]: 1 nM

C[C@H]1C2C(=O)c3ccc(N)cc3[C@@]1(C)CCN2CC1CC1
EC50 [5]: 180 nM
Emax [7]: 80%
Emax [8]: 70%
Ki [1]: 3.6 nM
EC50 [6]: 9.7 nM
Ki [2]: 0.8 nM

C[C@H]1C2Cc3ccc(N)cc3[C@@]1(C)CCN2CC1CC1
Ki [3]: 110 nM

C[C@H]1[C@H]2Cc3ccc(O)cc3[C@]1(C)CCN2CC1CC1 (stereo in doubt) [CYCLAZOCINE]
EC50 [6]: 1.6 nM

C[C@H]1C2Cc3ccc(N(C)C)cc3[C@@]1(C)CCN2CC1CC1 (single isomer, unassigned; (+))
Ki [1]: 50000 nM
Ki [2]: 3000 nM

C[C@H]1C2C(=O)c3ccc(O)cc3[C@@]1(C)CCN2CC1CC1
EC50 [5]: 21 nM
Emax [7]: 40%
Emax [8]: 80%
EC50 [6]: 3.3 nM
Ki [2]: 1 nM

C[C@H]1C2Cc3ccc(N4CCN(C)CC4)cc3[C@@]1(C)CCN2CC1CC1
Ratio [10]: 28
Ki [3]: 250 nM

C[C@H]1[C@H]2Cc3ccc(Nc4ccccc4)cc3[C@@]1(C)CCN2C[C@@H]1CCCO1
Ki [1]: 2.8 nM
Ki [2]: 2 nM

C[C@H]1[C@H]2Cc3ccc(N)cc3[C@@]1(C)CCN2C[C@@H]1CCCO1
Emax [8]: 330%
Ki [1]: 14 nM
EC50 [6]: 70 nM
Ratio [11]: 47
Ki [2]: 7.8 nM

C[C@H]1[C@H]2Cc3ccc(O)cc3[C@]1(C)CCN2CC1CC1 (stereo in doubt; (-)2) [CYCLAZOCINE]
EC50 [6]: 1.2 nM

C[C@H]1[C@H]2Cc3ccc(O)cc3[C@]1(C)CCN2CC1CC1 (stereo in doubt)
Emax [8]: 90%

C[C@H]1C2Cc3ccc(N=C(c4ccccc4)c4ccccc4)cc3[C@@]1(C)CCN2CC1CC1
Ki [1]: 360 nM
Ratio [12]: 1
Ki [2]: 170 nM

C[C@H]1C2Cc3ccc(NCc4ccccc4)cc3[C@@]1(C)CCN2CC1CC1 (single isomer, unassigned; (-))
Ki [3]: 54 nM

C[C@H]1C2Cc3ccc(N4CCCC4)cc3[C@@]1(C)CCN2CC1CC1
Ki [3]: 1800 nM

C[C@H]1[C@H]2Cc3ccc(Nc4ccccc4)cc3[C@@]1(C)CCN2CC1CC1 (stereo in doubt; 10) [listing 1 of 2 here]
Ki [3]: 9.4 nM

C[C@H]1[C@H]2Cc3ccc(Nc4ccccc4)cc3[C@@]1(C)CCN2CC1CC1 (stereo in doubt; 10) [listing 2 of 2 here]
Ratio [9]: 11

CC[C@@]12CCN(CC3CC3)C(C(=O)c3ccc(N)cc31)[C@@H]2C (single isomer, unassigned; (+)) [listing 2 of 2 here]
Ki [1]: 17 nM
Ki [2]: 91 nM

C[C@H]1C2Cc3ccc(N4CCOCC4)cc3[C@@]1(C)CCN2CC1CC1
Ratio [13]: 5
Ki [3]: 2800 nM

C[C@H]1C2Cc3ccc(NCc4ccc(Cl)cc4)cc3[C@@]1(C)CCN2CC1CC1
Ki [1]: 8.8 nM
Ki [2]: 7.2 nM

C[C@H]1C2Cc3ccc(N(C)C)cc3[C@@]1(C)CCN2CC1CC1 (stereo in doubt; 30)
Ki [3]: 1500 nM

C[C@H]1C2Cc3cc4c(cc3[C@@]1(C)CCN2CC1CC1)[nH]c1ccccc14
Ki [2]: 9.6 nM

CCNc1ccc2c(c1)[C@@]1(C)CCN(CC3CC3)C(C2)[C@@H]1C
Ki [3]: 19 nM

CC[C@@]12CCN(CC3CC3)C(C(=O)c3ccc(N)cc31)[C@@H]2C (stereo in doubt; 44) [listing 1 of 2 here]
EC50 [5]: 62 nM
Ki [1]: 7.3 nM
EC50 [6]: 4.4 nM
Ki [2]: 0.34 nM

COc1ccc(Nc2ccc3c(c2)[C@@]2(C)CCN(CC4CC4)C(C3)[C@@H]2C)cc1
Ki [1]: 0.47 nM
Ratio [14]: 29
Ki [2]: 0.29 nM

C[C@H]1[C@H]2Cc3ccc(Nc4ccccc4)cc3[C@@]1(C)CCN2CC1CC1 [listing 2 of 2 here]
Emax [7]: 50%
Emax [8]: 120%

C[C@H]1C2Cc3ccc(Nc4ccc(C(F)(F)F)cc4)cc3[C@@]1(C)CCN2CC1CC1
Ki [1]: 13 nM
Ratio [15]: 16
Ki [2]: 11 nM

CC[C@@]12CCN(CC3CC3)C(C(=O)c3ccc(Nc4ccccc4)cc31)[C@@H]2C
EC50 [5]: 22 nM
Emax [7]: 70%
Emax [8]: 110%
Ki [1]: 10 nM
EC50 [6]: 5.9 nM
Ki [2]: 2.2 nM

CC[C@@]12CCN(CC3CC3)C(C(=O)c3ccc(N)cc31)[C@@H]2C (single isomer, unassigned; (-))
EC50 [5]: 92 nM
Ki [1]: 2.7 nM
EC50 [6]: 2.8 nM
Ki [2]: 1.1 nM

C[C@H]1[C@H]2Cc3ccc(N)cc3[C@@]1(C)CCN2CC1CC1
Emax [8]: 80%
EC50 [6]: 20 nM
Ki [3]: 12 nM

CC[C@@]12CCN(CC3CC3)C(C(=O)c3ccc(O)cc31)[C@@H]2C (single isomer, unassigned; (-)) [ETHYLKETOCYCLAZOCINE]
EC50 [5]: 5.5 nM
Ki [1]: 0.73 nM

CNc1ccc2c(c1)[C@@]1(C)CCN(CC3CC3)C(C2)[C@@H]1C
Ki [3]: 470 nM

C[C@H]1C2Cc3ccc(NCc4ccccc4)cc3[C@@]1(C)CCN2CC1CC1 (stereo in doubt; 25)
Ki [3]: 57 nM

CC[C@@]12CCN(CC3CC3)C(C(=O)c3ccc(N)cc31)[C@@H]2C (stereo in doubt; 44) [listing 2 of 2 here]
Emax [7]: 60%
Emax [8]: 100%
Ratio [16]: 150

C[C@H]1[C@H]2Cc3ccc(O)cc3[C@]1(C)CCN2CC1CC1 (stereo in doubt; (-)2)
Emax [7]: 50%
Emax [8]: 100%

COc1ccc(CNc2ccc3c(c2)[C@@]2(C)CCN(CC4CC4)C(C3)[C@@H]2C)cc1
Ki [1]: 7.8 nM
Ki [2]: 71 nM

C[C@H]1[C@H]2Cc3ccc(O)cc3[C@@]1(C)CCN2C[C@@H]1CCCO1
Emax [8]: 70%
Ki [1]: 0.17 nM
EC50 [6]: 4 nM
Ki [2]: 0.073 nM

C[C@H]1C2Cc3ccc(Nc4ccccn4)cc3[C@@]1(C)CCN2CC1CC1
Ki [1]: 4.2 nM
Ki [2]: 9.2 nM

CC(C)Nc1ccc2c(c1)[C@@]1(C)CCN(CC3CC3)C(C2)[C@@H]1C
Ki [3]: 460 nM

C[C@H]1C2Cc3ccc(N(C)C)cc3[C@@]1(C)CCN2CC1CC1 (single isomer, unassigned; (-))
Ki [1]: 46 nM
Ki [2]: 18 nM
